This note sets out measurements from ChEMBL document CHEMBL1955726, “Novel Rho kinase inhibitors with anti-inflammatory and vasodilatory activities” (J Pharmacol Exp Ther, 2007).

In general, IC50 refers to the concentration at which inhibition is half-maximal.

Data set [1] addresses Mitogen-activated protein kinase 10 (Homo sapiens, UniProt P53779). Kind of data set: Inhibition of JNK3.
Data set [2] concerns the target Serine/threonine-protein kinase PLK1 (Homo sapiens, UniProt P53350). Nature of the data set: Inhibition of PLK.
The test system of data set [3] is Rattus norvegicus. Nature of the data set: Cardiovascular activity in spontaneously hypertensive rat assessed as increase in heart rate at 0.3 to 3 mg/kg, po. Format: ADME, organism-based. The arrangement: dose 0.3-3 mg/kg, route oral. The note with it: in vivo. A digest of the protocol:
(§1)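 Compound given by oral gavage: 0.3, 1 and 3 mg/kg to spontaneously hypertensive rats, and 1 mg/kg to DOCA salt-treated hypertensive rats. A vehicle group was run alongside. Heart rate and blood pressure were recorded from immediately after dosing as 10-s averages every 5 min. There were 4-6 animals per dose (5 per group in the legend), and the change was taken from each group's baseline.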

For data set [4], the system named is Rattus norvegicus. Nature of the data set: Antihypertensive activity in rat assessed as reduction of DOCA salt-induced blood pressure at 1 mg/kg, po after 2 hrs. Format: functional.
Data set [5] has as its system Rattus norvegicus. Kind of data set: Antihypertensive activity in spontaneously hypertensive rat assessed as reduction of blood pressure at 1 mg/kg, po after 2 hrs. Format: functional.
Data set [6] relates to Rattus norvegicus. Kind of data set: Cardiovascular activity in DOCA salt treated rat assessed as increase in heart rate at 1 mg/kg, po. Format: ADME, organism-based. Also noted: dose 1 mg/kg, route oral. The note with it: in vivo. In short, it runs like this: as §1
In data set [7] the test system is Rattus norvegicus. Kind of data set: Antihypertensive activity in normotensive Sprague-Dawley rat assessed as reduction of blood pressure at 1 mg/kg, po after 2 hrs. The class given is functional.
Data set [8] addresses Ribosomal protein S6 kinase alpha-1 (Homo sapiens, UniProt Q15418). Kind of data set: Inhibition of RSK1.
In data set [9] the target is RAC-alpha serine/threonine-protein kinase (Homo sapiens, UniProt P31749). Kind of data set: Inhibition of AKT1.
RAC-alpha serine/threonine-protein kinase, sequence (P31749 whole entry): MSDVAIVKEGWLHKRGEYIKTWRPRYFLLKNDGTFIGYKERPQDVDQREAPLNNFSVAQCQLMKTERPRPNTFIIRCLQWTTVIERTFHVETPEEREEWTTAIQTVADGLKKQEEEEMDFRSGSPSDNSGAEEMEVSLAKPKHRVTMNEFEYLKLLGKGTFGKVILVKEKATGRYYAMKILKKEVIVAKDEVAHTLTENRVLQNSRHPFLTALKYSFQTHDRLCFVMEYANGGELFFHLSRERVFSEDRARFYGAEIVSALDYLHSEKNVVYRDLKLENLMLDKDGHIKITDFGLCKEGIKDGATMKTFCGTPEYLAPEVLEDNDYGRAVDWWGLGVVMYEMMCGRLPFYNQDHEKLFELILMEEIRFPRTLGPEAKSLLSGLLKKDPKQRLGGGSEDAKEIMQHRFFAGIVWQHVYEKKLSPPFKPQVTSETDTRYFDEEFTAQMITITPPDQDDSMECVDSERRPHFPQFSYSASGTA
In data set [10] the target is RAC-beta serine/threonine-protein kinase (Homo sapiens, UniProt P31751). Kind of data set: Inhibition of AKT2.
Data set [11] deals with RAC-gamma serine/threonine-protein kinase (Homo sapiens, UniProt Q9Y243). Kind of data set: Inhibition of AKT3.
RAC-gamma serine/threonine-protein kinase, sequence (Q9Y243 whole entry): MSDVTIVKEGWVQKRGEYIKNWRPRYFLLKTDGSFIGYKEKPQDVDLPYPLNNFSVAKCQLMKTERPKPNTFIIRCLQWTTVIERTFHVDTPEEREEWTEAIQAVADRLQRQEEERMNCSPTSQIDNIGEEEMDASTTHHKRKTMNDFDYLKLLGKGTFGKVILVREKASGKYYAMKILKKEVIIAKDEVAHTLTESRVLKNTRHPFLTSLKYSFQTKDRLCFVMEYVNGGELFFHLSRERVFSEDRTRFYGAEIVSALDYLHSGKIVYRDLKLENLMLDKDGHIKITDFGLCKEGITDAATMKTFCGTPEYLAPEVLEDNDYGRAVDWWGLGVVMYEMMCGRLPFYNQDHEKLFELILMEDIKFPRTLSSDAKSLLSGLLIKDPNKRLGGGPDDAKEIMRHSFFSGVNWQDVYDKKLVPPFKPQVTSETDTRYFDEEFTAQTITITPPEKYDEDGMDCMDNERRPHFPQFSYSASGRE
Data set [12] has as its target Cyclin-dependent kinase 2 (Homo sapiens, UniProt P24941). Kind of data set: Inhibition of CDK2.
Data set [13] concerns the target Glycogen synthase kinase-3 alpha (Homo sapiens, UniProt P49840). Nature of the data set: Inhibition of GSK3alpha.
Data set [14] has as its target T1, Inhibitor of nuclear factor kappa-B kinase subunit beta (Homo sapiens, UniProt O14920).
T1 sequence (O14920 whole entry): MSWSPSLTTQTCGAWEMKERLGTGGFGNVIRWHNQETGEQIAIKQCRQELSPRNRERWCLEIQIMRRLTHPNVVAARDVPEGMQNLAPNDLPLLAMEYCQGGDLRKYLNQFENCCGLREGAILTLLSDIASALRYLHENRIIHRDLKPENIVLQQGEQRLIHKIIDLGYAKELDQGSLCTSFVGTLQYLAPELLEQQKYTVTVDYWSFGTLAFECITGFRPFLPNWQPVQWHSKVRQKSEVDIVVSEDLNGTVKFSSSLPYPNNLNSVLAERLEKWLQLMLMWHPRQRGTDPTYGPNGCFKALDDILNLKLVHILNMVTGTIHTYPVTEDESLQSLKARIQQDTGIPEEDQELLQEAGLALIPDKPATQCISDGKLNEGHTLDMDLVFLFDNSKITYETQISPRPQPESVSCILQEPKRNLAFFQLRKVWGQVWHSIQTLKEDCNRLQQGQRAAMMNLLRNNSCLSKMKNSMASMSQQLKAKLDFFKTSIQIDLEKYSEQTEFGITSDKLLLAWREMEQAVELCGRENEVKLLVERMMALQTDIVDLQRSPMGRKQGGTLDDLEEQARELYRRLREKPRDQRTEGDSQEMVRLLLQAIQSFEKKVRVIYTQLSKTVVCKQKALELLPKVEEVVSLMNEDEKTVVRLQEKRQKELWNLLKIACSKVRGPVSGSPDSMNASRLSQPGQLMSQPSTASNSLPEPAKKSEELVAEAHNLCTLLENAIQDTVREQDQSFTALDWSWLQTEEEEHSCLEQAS
Kind of data set: Inhibition of IKK2.

Another data set has as its system Aorta. Kind of data set: Vasodilatory activity in Sprague-Dawley rat aorta assessed as reversal of KCl/phenylephrine-induced muscle contraction. Format: functional, tissue-based.
For data set [15], the target named is Rho-associated protein kinase 1 (Homo sapiens, UniProt Q13464). Nature of the data set: Inhibition of human recombinant N-terminal his-tagged ROCK1 (3-543) expressed in baculovirus infected Sf9 cells using Biotin-Ahx-AKRRLSSLRA-CONH2 substrate and [gamma-33P]ATP after 90 mins by scintillation proximity assay. A general note: In a scintillation proximity assay essentially only radioactivity close to the scintillant gives light.

Data set [16] concerns the target Rho-associated protein kinase 2 (Homo sapiens, UniProt O75116). Kind of data set: Inhibition of human ROCK2.
The subject of data set [17] is primary macrophages (Homo sapiens). Nature of the data set: Antiinflammatory activity in human primary monocyte-derived macrophages assessed as inhibition of LPS-induced IL-6 mRNA expression at 10 uM treated 30 mins before LPS stimulation measured after 18 hrs by Northern blotting.
Data set [18] addresses Ribosomal protein S6 kinase alpha-5 (Homo sapiens, UniProt O75582). Kind of data set: Inhibition of MSK1.

Calls of active or inactive are those of the source. The calls are words filed in the database; no cut-off is given here.

Mitogen-activated protein kinase 10, sequence (P53779 whole entry): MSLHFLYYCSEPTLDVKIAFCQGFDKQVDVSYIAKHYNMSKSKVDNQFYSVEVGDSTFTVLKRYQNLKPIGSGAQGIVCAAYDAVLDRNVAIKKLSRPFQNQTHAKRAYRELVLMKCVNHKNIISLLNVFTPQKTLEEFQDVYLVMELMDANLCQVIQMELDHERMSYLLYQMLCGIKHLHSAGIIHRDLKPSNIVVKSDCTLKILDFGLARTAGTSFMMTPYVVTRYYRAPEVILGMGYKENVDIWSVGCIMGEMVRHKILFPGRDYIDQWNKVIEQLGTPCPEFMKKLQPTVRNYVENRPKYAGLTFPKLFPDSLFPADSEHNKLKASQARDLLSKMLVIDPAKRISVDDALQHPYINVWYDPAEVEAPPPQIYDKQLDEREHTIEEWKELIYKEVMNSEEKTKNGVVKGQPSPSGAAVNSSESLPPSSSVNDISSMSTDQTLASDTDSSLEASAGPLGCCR
Rho-associated protein kinase 2, sequence (O75116 whole entry): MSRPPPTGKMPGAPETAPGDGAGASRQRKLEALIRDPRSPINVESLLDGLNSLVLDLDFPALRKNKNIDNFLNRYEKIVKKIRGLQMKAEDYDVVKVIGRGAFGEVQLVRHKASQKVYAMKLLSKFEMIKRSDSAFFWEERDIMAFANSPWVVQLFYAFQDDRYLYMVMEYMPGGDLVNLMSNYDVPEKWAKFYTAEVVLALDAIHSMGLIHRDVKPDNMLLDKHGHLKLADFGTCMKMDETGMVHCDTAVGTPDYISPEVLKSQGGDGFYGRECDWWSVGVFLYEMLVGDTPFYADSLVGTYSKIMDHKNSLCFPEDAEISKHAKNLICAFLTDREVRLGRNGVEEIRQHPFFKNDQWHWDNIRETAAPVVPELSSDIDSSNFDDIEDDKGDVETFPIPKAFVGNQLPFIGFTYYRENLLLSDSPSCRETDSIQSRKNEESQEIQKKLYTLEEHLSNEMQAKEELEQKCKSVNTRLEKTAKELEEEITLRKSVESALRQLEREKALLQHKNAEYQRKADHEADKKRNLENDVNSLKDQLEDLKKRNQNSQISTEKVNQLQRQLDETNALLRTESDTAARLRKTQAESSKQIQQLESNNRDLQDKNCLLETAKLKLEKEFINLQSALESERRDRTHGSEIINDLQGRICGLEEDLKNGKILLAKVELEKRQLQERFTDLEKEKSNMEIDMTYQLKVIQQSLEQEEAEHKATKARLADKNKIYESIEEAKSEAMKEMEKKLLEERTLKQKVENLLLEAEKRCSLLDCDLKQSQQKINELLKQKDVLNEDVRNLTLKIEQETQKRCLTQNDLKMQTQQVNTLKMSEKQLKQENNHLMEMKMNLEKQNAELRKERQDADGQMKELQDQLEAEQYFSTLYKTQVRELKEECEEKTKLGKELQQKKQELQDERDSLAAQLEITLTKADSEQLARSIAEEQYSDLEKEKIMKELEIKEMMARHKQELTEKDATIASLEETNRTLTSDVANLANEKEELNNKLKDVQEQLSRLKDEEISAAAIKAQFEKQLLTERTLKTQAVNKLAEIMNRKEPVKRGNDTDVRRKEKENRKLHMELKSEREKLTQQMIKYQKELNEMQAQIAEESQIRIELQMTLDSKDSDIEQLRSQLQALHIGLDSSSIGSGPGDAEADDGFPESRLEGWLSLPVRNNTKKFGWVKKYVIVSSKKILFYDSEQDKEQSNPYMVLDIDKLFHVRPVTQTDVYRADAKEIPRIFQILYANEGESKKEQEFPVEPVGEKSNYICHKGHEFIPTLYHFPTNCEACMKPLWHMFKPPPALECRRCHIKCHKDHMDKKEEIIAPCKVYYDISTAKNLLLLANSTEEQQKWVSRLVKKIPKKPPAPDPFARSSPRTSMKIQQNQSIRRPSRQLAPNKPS
Glycogen synthase kinase-3 alpha, sequence (P49840 whole entry): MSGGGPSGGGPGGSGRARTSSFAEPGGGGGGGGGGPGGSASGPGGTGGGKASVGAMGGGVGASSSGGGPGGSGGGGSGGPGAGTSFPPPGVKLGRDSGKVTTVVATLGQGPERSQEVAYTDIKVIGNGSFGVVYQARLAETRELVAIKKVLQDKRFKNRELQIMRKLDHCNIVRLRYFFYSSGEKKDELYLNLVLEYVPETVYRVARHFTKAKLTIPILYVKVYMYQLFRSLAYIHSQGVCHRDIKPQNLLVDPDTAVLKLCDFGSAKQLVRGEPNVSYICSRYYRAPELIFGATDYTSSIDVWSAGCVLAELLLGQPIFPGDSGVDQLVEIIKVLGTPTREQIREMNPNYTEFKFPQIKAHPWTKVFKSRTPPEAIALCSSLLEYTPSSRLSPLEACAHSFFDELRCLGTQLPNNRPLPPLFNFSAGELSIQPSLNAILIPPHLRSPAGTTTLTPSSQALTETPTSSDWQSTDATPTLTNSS
Serine/threonine-protein kinase PLK1, sequence (P53350 whole entry): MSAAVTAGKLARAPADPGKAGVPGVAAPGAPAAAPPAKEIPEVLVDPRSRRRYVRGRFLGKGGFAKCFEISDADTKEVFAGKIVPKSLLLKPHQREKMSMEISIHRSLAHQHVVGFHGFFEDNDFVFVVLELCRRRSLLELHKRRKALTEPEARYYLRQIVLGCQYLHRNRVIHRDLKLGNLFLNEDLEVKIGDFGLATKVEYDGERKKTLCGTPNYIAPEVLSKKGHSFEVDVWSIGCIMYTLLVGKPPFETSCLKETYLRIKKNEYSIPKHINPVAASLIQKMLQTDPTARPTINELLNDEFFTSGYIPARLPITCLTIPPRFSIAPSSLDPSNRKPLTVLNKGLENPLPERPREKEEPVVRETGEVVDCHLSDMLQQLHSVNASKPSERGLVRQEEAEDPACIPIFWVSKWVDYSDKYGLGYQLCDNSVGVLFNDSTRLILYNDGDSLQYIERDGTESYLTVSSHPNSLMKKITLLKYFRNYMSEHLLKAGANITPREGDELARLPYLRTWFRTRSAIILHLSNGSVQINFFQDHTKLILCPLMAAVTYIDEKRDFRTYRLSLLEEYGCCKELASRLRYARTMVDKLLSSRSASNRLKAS
Ribosomal protein S6 kinase alpha-1, sequence (Q15418 whole entry): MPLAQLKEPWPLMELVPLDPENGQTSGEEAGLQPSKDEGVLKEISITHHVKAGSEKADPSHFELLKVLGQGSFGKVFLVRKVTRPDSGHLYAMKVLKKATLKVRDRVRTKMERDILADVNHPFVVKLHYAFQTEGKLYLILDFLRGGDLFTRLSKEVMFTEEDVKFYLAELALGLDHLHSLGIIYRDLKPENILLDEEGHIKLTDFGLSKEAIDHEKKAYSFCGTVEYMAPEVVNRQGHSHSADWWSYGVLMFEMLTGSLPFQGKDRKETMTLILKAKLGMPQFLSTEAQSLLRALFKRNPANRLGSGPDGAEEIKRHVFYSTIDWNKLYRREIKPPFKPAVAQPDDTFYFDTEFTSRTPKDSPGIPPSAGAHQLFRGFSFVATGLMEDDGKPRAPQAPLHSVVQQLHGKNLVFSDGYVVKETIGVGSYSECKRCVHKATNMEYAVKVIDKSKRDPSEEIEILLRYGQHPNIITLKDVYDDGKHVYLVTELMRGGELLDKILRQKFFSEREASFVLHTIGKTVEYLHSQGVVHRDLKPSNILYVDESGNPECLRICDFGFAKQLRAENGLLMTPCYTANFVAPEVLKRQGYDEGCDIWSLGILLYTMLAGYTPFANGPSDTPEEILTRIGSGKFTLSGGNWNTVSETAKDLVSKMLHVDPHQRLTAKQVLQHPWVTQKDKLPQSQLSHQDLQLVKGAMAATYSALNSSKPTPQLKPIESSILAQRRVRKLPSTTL

Turning to `CCn1c(-c2nonc2N)nc2cncc(C(=O)N3CC[C@H](N)C3)c21`, the IC50 was greater than 10000 nM in data set [1]; greater than 10000 nM in data set [2]; 35 nM in [8]; 324 nM in data set [9]; 1950 nM in data set [10]; 1290 nM in [11]. Moreover, the concentration for half-maximal inhibition (IC50) is 7000 nM in [12], 9100 nM in data set [13] and greater than 10000 nM in data set [14]. In addition, the Activity entry in the data set on Rattus norvegicus [3] is “Dose-dependent effect”; with Rattus norvegicus [4] it was 40 mmHg; in the data set on Rattus norvegicus [5], 40 mmHg; with Rattus norvegicus [6], “Toxic”; with Rattus norvegicus [7], 12 mmHg.

As for `C[C@@H](N)[C@H]1CC[C@H](C(=O)Nc2ccncc2)CC1` [Y-27632], the IC50 with Aorta came to 1400 nM. The Activity result in the data set with Rattus norvegicus [3] is recorded as “Dose-dependent effect”.

Take `CCn1c(-c2nonc2N)nc2cnccc21`: the half-inhibitory concentration (IC50) in data set [15] and in data set [16] was less than 10 nM throughout. The inhibition entry in [17] is “Active”.

As to `CCn1c(-c2nonc2N)nc2cncc(-c3ccc(CN)cc3)c21`, the IC50 in data set [15] and in data set [16] was less than 10 nM throughout. Besides, the inhibition result in data set [17] is “Active”.

On to `CCn1c(-c2nonc2N)nc2cnc(Oc3cccc(NC(=O)c4ccc(OCCN5CCOCC5)cc4)c3)cc21` [GSK-269962A], for which the IC50 in data set [1] is greater than 10000 nM; in [2], greater than 10000 nM; in [8], 132 nM; in data set [18], 49 nM; in data set [9], 955 nM; in [11], 1510 nM. In addition, the IC50 in data set [12] is 3500 nM; in data set [13], 1260 nM; in data set [14], greater than 10000 nM. Moreover, in the data set with Rattus norvegicus [3], the Activity entry is “Dose-dependent effect”.
